# Shown are actives, neighbours in structure and some others; about 4.9% of the full set was active somewhere.
# STAT1 act: activators of IFN-gamma induced STAT1 signaling | activation (% of control), % at 5.5 µM | NIH 3T3 STAT1-luciferase reporter, luminescence; 100% = IFN-gamma alone, no compound | 200,000 tested, 2.6% active;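 active = activation above the screen-wide mean activation plus 3 SD, cut at about 130% in these data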;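 also: raw ratio to IFN-gamma control signal so 100% means no change and 0% no light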
# NF-kB neuron act: compounds increasing NF-kB expression in human neuronal cells; AID 1239; fold change at 12.5 µM; 190,000 tested, 1.6% active; NF-kB reporter expression; hits give high values; in the data active = fold change above about 3.3
# APP 5'UTR act: activates APP 5'UTR luciferase reporter; SH-SY5Y APP 5'UTR luciferase reporter, luminescence; zero percent = DMSO vehicle wells; activation, % at 2 µM; 190,000 tested, 1% active; AID 1276;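 active = activation above a set limit, based on mean plus 3 SD of controls, cut at about 140% in these data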
# STAT1 blocker: STAT1 signaling inhibition. NIH 3T3 STAT1-luciferase reporter, IFN-gamma, luminescence. inhibition, % at 5.5 µM. 200,000 tested, 0.35% active. AID 920;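 active = inhibition above a set limit, the mean inhibition across all tested compounds plus 3 SD, cut at about 34% in these data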;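 also: 0% = IFN-gamma with DMSO and 100% = IFN-gamma with 300 µM nifuroxazide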
# STAT3 inh: reduces IL-6 driven STAT3 reporter signal; U3A cells, IL-6 STAT3-luciferase reporter, luminescence; host cell line lacks STAT1; inhibition, % at 5.5 µM; 190,000 tested, 0.89% active; AID 862;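 active = inhibition above the mean inhibition across all screened compounds plus 3 SD, cut at about 44% in these data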;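 also: 0% = DMSO only wells and 100% = 100 µM nifuroxazide control wells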
# STAT3 act: increases IL-6 driven STAT3 reporter signal; U3A cells, IL-6 STAT3-luciferase reporter, luminescence; 100% = signal with IL-6 EC80 alone; activation (% of control), % at 5.6 µM; 190,000 tested, 0.91% active; AID 871;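 active = activation above the screen-wide mean of compound activation plus 3 SD, cut at about 130% in these data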;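 also: 0% = background luminescence of wells with medium and substrate only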
#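 Material: STAT3-luciferase reporter U3A cells; Probe or stimulus: IL-6 (33 ng/mL); Incubation: compound pre-incubation 1 h before IL-6, then 6 h stimulation at 37 °C; Technique: luminescence from STAT3-driven luciferase reporter; Evaluation: % activation versus median of IL-6-stimulated wells; Controls: IL-6-only high control.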
# * hit, by the source's call; · = no result shown.
SMILES,STAT1 act,NF-kB neuron act,APP 5'UTR act,STAT1 blocker,STAT3 inh,STAT3 act
Cc1ccc(N/N=C(\C#N)C(=N)N2CCCCCC2)cc1,136*,5.9*,168*,-41,16,95
CC(=O)Nc1ccc(NCN2C(=O)[C@@H]3[C@H]4CC[C@H](C4)[C@@H]3C2=O)cc1,107,1,10,-8,0,100
Nn1c(-c2cccs2)nc2sc3c(c2c1=O)CCCC3,142*,3.9*,156*,-45,-28,128
O=C(O)c1cc2c(s1)-c1ccccc1OC2,98,1,20,3,-2,108
COc1cccc(C2=NOC(C(=O)N3CCOCC3)C2)c1 (stereo not drawn),133*,2,38,-36,-4,108
O=C(COc1ccccc1-c1ccccc1)N/N=C/c1ccccn1,101,0.79,-13,-3,7,100
Cc1ccc(NC(=O)c2cc3nc(C)cc(C)n3n2)cc1,142*,4.2*,146*,-46,16,88
Nc1nc(Nc2cccc(F)c2)nc2ccccc12,145*,5.3*,97,-50,3,103
Cn1cc([N+](=O)[O-])c(C(=O)Nc2ccc(-c3nc4ccccc4[nH]3)cc2)n1,115,9.5*,51,-16,-5,103
Cc1cc(C(=O)CCl)c(C)n1-c1c(C)n(C)n(-c2ccccc2)c1=O,95,2.7,-6,6,14,90
CCOC(=O)Cc1nc2ccccc2n(CC#N)c1=O,98,1.2,10,1,0,102
CCn1cc(C(=O)N2CCN(c3ccc(OC)cc3)CC2)c(=O)c2cc(S(=O)(=O)N3CCCCC3)ccc21,93,0.94,9,6,-9,110
O=C1/C(=C\c2cccs2)Sc2ccc3ccccc3c21,105,1.1,178*,-6,-94,180*
CCn1c(O)c(/C=C2\C=Nc3ccccc32)sc1=Nc1ccc(C)cc1,106,1.2,16,-7,3,102
CC1CC1C(=O)OCC(=O)Nc1ccccc1Oc1ccccc1 (stereo not drawn),94,0.97,0,7,5,103
Cc1cc(C)nc(Nc2nc3ccccc3s2)n1,129*,1.2,147*,-36,-61,156*
CCCCN(CCCC)Cc1ccc(C(=O)NNC(=O)Nc2ccc(F)cc2)o1,106,1,22,-7,2,105
O=S(=O)(Nc1cc(C(F)(F)F)ccc1N1CCOCC1)c1ccc2ccccc2c1,94,0.71,12,6,2,99
Cc1ccc(/C=C/c2nnc(-c3ccccc3)o2)cc1,106,2.3,16,-7,32,78
Fc1ccccc1CSc1nnc(-c2cccs2)o1,146*,4.1*,119,-52,-5,106
COc1ccc(N2CC(O)=C(c3nc4ccccc4s3)C2=N)cc1,109,1.1,14,-10,-4,108
O=C(c1cccnc1Cl)N1CCOCC1,101,1.1,25,-2,15,97
Cn1cnnc1SCC(=O)Nc1ccc(Cl)c(S(=O)(=O)N2CCOCC2)c1,99,1.2,-20,0,1,101
CCCN1C=CC(=C2C(=O)c3ccccc3C2=O)C=C1,15,0.27,-81,92*,113*,9
COCC(=O)Nc1cc(C(=O)NCCc2ccccc2)ccc1Cl,145*,1.8,74,-49,8,96
SMILES,STAT1 act,NF-kB neuron act,APP 5'UTR act,STAT1 blocker,STAT3 inh,STAT3 act
O=C(NCCCN1CCOCC1)c1cc(-c2cccs2)on1,119,7.3*,22,-21,-21,120
CC(C)NC(=O)COc1nncc2ccccc12,100,1.1,19,-2,1,100
Clc1ccc(COn2nnc3ccccc32)c(Cl)c1,146*,2.4,153*,-49,20,85
CN(C)CCCNC(=O)c1cc2sc3ccccc3c2s1,106,1.4,-5,-7,4,102
COc1ccccc1C(=O)Nc1ccc2c3c(cccc13)CC2,132*,1.5,48,-36,-2,99
CN=c1scc(-c2cccs2)n1/N=C/c1ccccc1O,58,0.17,-53,47*,107*,9
CCc1ccc(C(=O)/C=C/c2cnn(C)c2C)s1,129*,11*,174*,-32,2,102
COC(=O)C(CC(=O)c1cccc(OC)c1)c1ccc(F)cc1 (stereo not drawn),96,1.1,5,5,-1,105
Cc1cc(N/N=C/c2cccc(Br)c2)nc2ccccc12,107,4.2*,50,-8,-6,103
CCOC(=O)CC1CCCCN1Cc1cn[nH]c1-c1ccc(F)cc1F (stereo not drawn),99,1.1,9,-1,8,97
c1ccc(CSCc2cn3ccsc3n2)cc1,132*,8.9*,64,-34,-28,124
O=C(Nc1cccc(-c2nc3ccccc3s2)c1)c1cccs1,140*,1.9,7,-45,1,101
COc1ccccc1C(=O)NC(=Nc1nc2ccccc2o1)NC(=O)c1ccccc1OC,99,0.48,2,-1,-41,136*
CSc1nsc(SCC(=O)N2CCCCC2)n1,130*,2,8,-34,16,88
CC(=O)Nc1cc2nn(-c3ccccc3)nc2cc1Cl,131*,5.3*,53,-34,15,89
CCOc1ccc(NC(=O)Cc2ccccc2)c([N+](=O)[O-])c1,100,1.6,-1,0,20,86
O=C(Nc1sc2c(c1C(=O)O)CCCCC2)c1ccccc1,127,1.9,84,-32,4,100
S=C(NCC1CCCO1)NC1CCCC1 (stereo not drawn),105,0.97,18,-8,6,99
O=c1c(Br)c(N2CCCCC2)cnn1-c1ccccc1,147*,3.9*,166*,-51,14,90
O=C(NCc1ccc(Cl)cc1)c1n[nH]c([N+](=O)[O-])c1Cl,107,1.6,6,-8,-7,107
Cc1nn(CC2CC2)c(=O)n1-c1ccccc1F,96,1.2,7,4,4,100
O=C(Oc1ccccc1C(=O)Nc1ccccc1)c1ccccc1Br,90,3.7*,-59,11,24,83
Cc1cccc(CSc2cn(CC(=O)N3CCOCC3)c3ccccc23)c1,129*,2.2,13,-32,-22,114
COc1cc(NC(=O)CCc2ccccc2)nc(OC)n1,106,1.4,12,-10,5,99
COc1ccc(CC(=O)NCc2n[nH]c(=S)n2-c2ccccc2OC)cc1,97,1,-19,2,-6,107
CC(C)Sc1nnc(Nc2ccccc2)s1,138*,1.1,71,-42,11,99
CSc1ccc(/C=N/Nc2cccc(C(=O)O)c2)cc1,41,18*,-8,64*,33,79
